Test results published in ChEMBL document CHEMBL1121948, “Alkylation of the prosthetic heme in cytochrome P-450 during oxidative metabolism of the sedative-hypnotic ethchlorvynol” (1982).

What was measured:
Type in all cases: functional
Rattus norvegicus [1] = species: Rattus norvegicus; test: Percentage cytochrome P-450 loss from phenobarbital pretreated rats was measured in the presence of the Ethchlorvynol after 30 min; Not detectable
Rattus norvegicus [2] = species: Rattus norvegicus; test: Percentage cytochrome P-450 loss from phenobarbital pretreated rats was measured in the presence of the Ethchlorvynol after 10 min; Not detectable
Rattus norvegicus [3] = species: Rattus norvegicus; test: Percentage cytochrome P-450 loss from phenobarbital pretreated rats was measured in the presence of the Ethchlorvynol after 20 min; Not detectable
Rattus norvegicus [4] = species: Rattus norvegicus; test: Percentage cytochrome P-450 loss from phenobarbital pretreated rats was measured in the presence of oxygen and NADPH after 10 min
Summary of the method: (§1)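 Liver microsomes from phenobarbital-pretreated male Sprague-Dawley rats (1 mg/mL protein) were incubated at 37 °C with 1 mM ethchlorvynol, 1 mM NADPH, 1.5 mM EDTA and 150 mM KCl in […], pH 7.4, under air. The reaction was started with NADPH. Cytochrome P-450 loss was measured spectroscopically. Values are the mean ± SD of three determinations.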

Rattus norvegicus [5] = species: Rattus norvegicus; test: Heme loss from phenobarbital pretreated rats was measured in the presence of oxygen and NADPH after 20 min
Summary of the method: (§2)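 This was a separate 20-min experiment using the standard microsomal mix at 37 °C: phenobarbital-induced rat microsomes at 1 mg/mL, 1 mM ethchlorvynol, 1 mM NADPH, EDTA and KCl in phosphate buffer pH 7.4. P-450 loss was measured spectroscopically and heme loss by the pyridine hemochromogen assay, both expressed in nmol. Values are the mean ± SD of three determinations.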

Rattus norvegicus [6] = species: Rattus norvegicus; test: Percentage cytochrome P-450 loss from phenobarbital pretreated rats was measured in the presence of oxygen and NADPH after 30 min; summary of the method: as §1
Rattus norvegicus [7] = species: Rattus norvegicus; test: Percentage cytochrome P-450 loss from phenobarbital pretreated rats was measured in the presence of the NADPH after 30 min; Not detectable
Rattus norvegicus [8] = species: Rattus norvegicus; test: Percentage cytochrome P-450 loss from phenobarbital pretreated rats was measured in the presence of the oxygen after 20 min
Rattus norvegicus [9] = species: Rattus norvegicus; test: Cytochrome P-450 loss from phenobarbital pretreated rats was measured in the presence of oxygen and NADPH after 20 min; summary of the method: as §2
Rattus norvegicus [10] = species: Rattus norvegicus; test: Percentage cytochrome P-450 loss from phenobarbital pretreated rats was measured in the presence of oxygen and NADPH after 20 min; summary of the method: as §1
Rattus norvegicus [11] = species: Rattus norvegicus; test: Percentage cytochrome P-450 loss from phenobarbital pretreated rats was measured in the presence of the NADPH after 20 min; Not detectable
Rattus norvegicus [12] = species: Rattus norvegicus; test: Percentage cytochrome P-450 loss from phenobarbital pretreated rats was measured in the presence of the NADPH after 10 min; Not detectable

With `C#CC(O)(/C=C/Cl)CC` (configuration not stated) [ETHCHLORVYNOL] the Cytochrome loss (Rattus norvegicus [1]) was “Not detectable”, the Cytochrome loss (Rattus norvegicus [2]) was “Not detectable” and the Cytochrome loss (Rattus norvegicus [3]) was “Not detectable”. It also gave a Cytochrome loss (Rattus norvegicus [4]) of 30%, a Heme loss (Rattus norvegicus [5]) of 0.32 nM and a Cytochrome loss (Rattus norvegicus [6]) of 38%. For the same compound, the Cytochrome loss (Rattus norvegicus [7]) was “Not detectable”, the Cytochrome loss (Rattus norvegicus [8]) was 4% and the P-450 loss (Rattus norvegicus [9]) was 0.52 nM. For the same compound, the Cytochrome loss (Rattus norvegicus [10]) was 35%, the Cytochrome loss (Rattus norvegicus [11]) was “Not detectable” and the Cytochrome loss (Rattus norvegicus [12]) was “Not detectable”.
